Measured values: ChEMBL document CHEMBL1121966, “(2R*,3S*)-1-[125I]Iodo-2,3-bis(4-hydroxyphenyl)pentane ([125I]iodonorhexestrol) and (2R*,3S*)-1-[77Br]Bromo-2,3-bis(4-hydroxyphenyl)pentane ([77Br]bromonorhexestrol), two gamma-emitting estrogens that show receptor-mediated uptake by target tissues in vivo” (1982)

Legend:
Rattus norvegicus [1] = organism: Rattus norvegicus; test: Percent injected dose per gram spleen at 3h; type: functional
Outline: (§1)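 Immature (25 day) female Sprague-Dawley rats (ca. 50 g) were dosed iv (jugular or tail vein) in ethanol plus 0.9% NaCl/rat serum (1:1). Doses were 2 μCi of [125I]iodonorhexestrol (≤15 pmol/dose), or 2 μCi each of [77Br]bromonorhexestrol (≤1.25 pmol/dose) and 16α-[125I]iodoestradiol (2 pmol/dose). Rats were killed at 1, 3 or 6 h; blood and tissues were weighed and γ-counted. Thyroid weight assumed 0.005 g/100 g body weight. Mean ± SD.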

Rattus norvegicus [2] = organism: Rattus norvegicus; test: Percent injected dose per gram spleen at 6 hr; type: functional; outline: as §1
Rattus norvegicus [3] = organism: Rattus norvegicus; test: Percent injected dose per gram esophagus at 3h; type: functional
Outline: (§2)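 Dual-label study in immature 25-day female Sprague-Dawley rats (ca. 50 g). Each received 2 μCi [77Br]bromo tracer (≤1.25 pmol/dose) and 2 μCi 16α-[125I]iodoestradiol (2 pmol/dose) by tail or jugular vein, in ethanol diluted with saline/rat serum 1:1. Rats were killed at 3 or 6 h; blood and 11 tissues were weighed and counted. Five rats per time point; mean ± SD.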

Rattus norvegicus [4] = organism: Rattus norvegicus; test: Percent injected dose per gram Ovaries at 1 hr; type: functional
Outline: (§3)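 Immature (25-day, ca. 50 g) Sprague-Dawley female rats received an iv injection (jugular or tail vein) of HPLC-purified tracer in ethanol plus 0.9% NaCl/rat serum 1:1. Doses were 2 μCi [125I]iodo tracer (≤15 pmol), or 2 μCi [77Br]bromo tracer (≤1.25 pmol) with 2 μCi 16α-[125I]iodoestradiol. Animals were killed at 1 h; blood and tissues were weighed and γ-counted. Blocking: coinjected unlabeled estradiol, 9 μg (iodo) or 18 μg (bromo). Mean ± SD.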

Rattus norvegicus [5] = organism: Rattus norvegicus; test: Percent injected dose per gram blood at 3h; type: functional; outline: as §2
Rattus norvegicus [6] = organism: Rattus norvegicus; test: Percent injected dose per gram liver at 3h; type: functional; outline: as §1
[7] = Muscle/blood distribution ratio was determined immature female rats at 1 hr with unlabeled estradiol; type: functional; outline: as §3
[8] = Esophagus/blood distribution ratio was determined in immature female rats at 1 hr with unlabeled estradiol; type: functional; outline: as §3
[9] = Uterus/blood distribution ratio was measured in immature female rats at 6 hr; type: functional; outline: as §1
[10] = Lung/blood distribution ratio was determined in immature female rats at 1 hr; type: functional; outline: as §3
[11] = Esophagus/blood distribution ratio was determined in immature female rats at 6 hr; type: functional; outline: as §2
Rattus norvegicus [12] = organism: Rattus norvegicus; test: Percent injected dose per gram thyroid at 3h; type: functional, Thyroid gland; outline: as §1
Rattus norvegicus [13] = organism: Rattus norvegicus; test: Percent injected dose per gram Ovaries at 6 hr; type: functional; outline: as §2
Rattus norvegicus [14] = organism: Rattus norvegicus; test: Percent injected dose per gram lung at 1 hr with unlabeled estradiol; type: functional
Outline: (§4)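 Same iv biodistribution in immature female rats, killed at 1 h, with unlabeled estradiol coinjected to block receptor uptake: 9 μg with [125I]iodonorhexestrol (3 rats), 18 μg with the [77Br]bromonorhexestrol/16α-[125I]iodoestradiol pair (5 rats). Tissue and blood radioactivity were counted as % injected dose/g and tissue-to-blood ratio.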

Rattus norvegicus [15] = organism: Rattus norvegicus; test: Percent injected dose per gram esophagus at 1 hr; type: functional; outline: as §3
Rattus norvegicus [16] = organism: Rattus norvegicus; test: Percent injected dose per gram esophagus at 1 hr with unlabeled estradiol; type: functional; outline: as §3
Rattus norvegicus [17] = organism: Rattus norvegicus; test: Percent injected dose per gram thyroid at 1 hr; type: functional, Thyroid gland; outline: as §1
[18] = Ovary/blood distribution ratio was determined in immature female rats at 6 hr; type: functional; outline: as §2
[19] = Liver/blood distribution ratio was determined in immature female rats at 6 hr; type: functional; outline: as §2
[20] = Esophagus/blood distribution ratio was determined in immature female rats at 1 hr; type: functional; outline: as §3
Rattus norvegicus [21] = organism: Rattus norvegicus; test: Percent injected dose per gram blood at 1 hr; type: functional; outline: as §3
Rattus norvegicus [22] = organism: Rattus norvegicus; test: Percent injected dose per gram Uterus at 1 hr; type: functional; outline: as §3
[23] = Kidney/blood distribution ratio was determined in immature female rats at 3h; type: functional; outline: as §2
[24] = Tissue/blood distribution ratio was measured in immature female rats at 3h; type: functional; outline: as §1
[25] = Lung/blood distribution ratio was determined in immature female rats at 3h; type: functional; outline: as §2
[26] = Muscle/blood distribution ratio was determined in immature female rats at 1 hr; type: functional; outline: as §3
[27] = Liver/blood distribution ratio was determined in immature female rats at 1 hr; type: functional; outline: as §3
[28] = Kidney/blood distribution ratio was determined in immature female rats at 1 hr with unlabeled estradiol; type: functional; outline: as §3
[29] = Lung/blood distribution ratio was determined in immature female rats at 6 hr; type: functional; outline: as §2
Rattus norvegicus [30] = organism: Rattus norvegicus; test: Percent injected dose per gram Muscle at 3h; type: functional; outline: as §2
Rattus norvegicus [31] = organism: Rattus norvegicus; test: Percent injected dose per gram Uterus at 1 hr with unlabeled estradiol; type: functional; outline: as §3
Rattus norvegicus [32] = organism: Rattus norvegicus; test: Percent injected dose per gram lung at 3h; type: functional; outline: as §1
Rattus norvegicus [33] = organism: Rattus norvegicus; test: Percent injected dose per gram Muscle at 6 hr; type: functional; outline: as §2
Rattus norvegicus [34] = organism: Rattus norvegicus; test: Percent injected dose per gram blood at 6 hr; type: functional; outline: as §2
[35] = Spleen/blood distribution ratio was determined in immature female rats at 1 hr with unlabeled estradiol; type: functional
[36] = Ovary/blood distribution ratio was determined in immature female rats at 1 hr; type: functional; outline: as §3
[37] = Thyroid/blood distribution ratio was determined in immature female rats at 1 hr with unlabeled estradiol; type: functional; outline: as §4
[38] = Tissue/blood distribution ratio was measured in immature female rats at 1h, unlabeled estradiol (18 microg) coinjected; type: functional
Outline: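 Immature female rats given iv [77Br]bromonorhexestrol with 16α-[125I]iodoestradiol (2 μCi each) plus 18 μg unlabeled estradiol coinjected; killed at 1 h. Tissue and blood were weighed and counted, and tissue-to-blood radioactivity ratios were computed; 5 animals, mean ± SD.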

[39] = Spleen/blood distribution ratio was determined immature female rats at 6 hr; type: functional; outline: as §1
Rattus norvegicus [40] = organism: Rattus norvegicus; test: Percent injected dose per gram liver at 1 hr with unlabeled estradiol; type: functional; outline: as §4

Work on `C[C@]12CC[C@@H]3c4ccc(O)cc4CC[C@H]3[C@@H]1C[C@@H](I)[C@@H]2O` yielded an Injected dose (Rattus norvegicus [1]) of 0.18%, an Injected dose (Rattus norvegicus [2]) of 0.08% and an Injected dose (Rattus norvegicus [3]) of 0.32%. It also gave an Injected dose (Rattus norvegicus [4]) of 4.17%, an Injected dose (Rattus norvegicus [5]) of 0.46% and an Injected dose (Rattus norvegicus [6]) of 1.96%. For the same compound, the Ratio [7] was 0.5, the Ratio [8] was 0.95 and the Ratio [9] was 9.14. For the same compound, the Ratio [10] was 0.86, the Ratio [11] was 0.76 and the Injected dose (Rattus norvegicus [12]) was 190.9%. The Injected dose (Rattus norvegicus [13]) was 0.52%, the Injected dose (Rattus norvegicus [14]) was 1.76% and the Injected dose (Rattus norvegicus [15]) was 0.49%. The Injected dose (Rattus norvegicus [16]) was 1.07%, the Injected dose (Rattus norvegicus [17]) was 7.46% and the Ratio [18] was 2.49. For the same compound, the Ratio [19] was 6.28, the Ratio [20] was 0.62 and the Injected dose (Rattus norvegicus [21]) was 0.47%. For the same compound, the Injected dose (Rattus norvegicus [22]) was 9.59%, the Ratio [23] was 1.83 and the Ratio [24] was 1. For the same compound, the Ratio [25] was 0.67, the Ratio [26] was 0.42 and the Ratio [27] was 3.55. It also gave a Ratio [28] of 1.4, a Ratio [29] of 0.93 and an Injected dose (Rattus norvegicus [30]) of 0.15%. The Injected dose (Rattus norvegicus [31]) was 1.81%, the Injected dose (Rattus norvegicus [32]) was 0.36% and the Injected dose (Rattus norvegicus [33]) was 0.05%. The Injected dose (Rattus norvegicus [34]) was 0.22%, the Ratio [35] was 0.67 and the Ratio [36] was 3.02. The Ratio [37] was 44.5, the Ratio [38] was 1 and the Ratio [39] was 0.35. It also gave an Injected dose (Rattus norvegicus [40]) of 4.91%.
